Results gathered from unrelated publications.
In brackets after ≈: the same amount, converted by molar mass.
Organism: Pseudomonas aeruginosa

The MIC90 of `C[C@@H](O)[C@H]1C(=O)N2C(C(=O)O)=C(S[C@@H]3CN[C@H](C(=O)N(C)C)C3)[C@H](C)[C@H]12` is reported as 0.25 µg/mL (≈ 0.652 µM) (microbial growth; PAO1).
The MBC of `CCCCCCCCCCCC(=O)OC[C@H]1O[C@@H](n2cc(C)c(=O)[nH]c2=O)C[C@@H]1O` is reported as 16 µg/mL (≈ 37.7 µM) (microbial killing, broth dilution).
For `O=C(Nc1cccc(-c2cc(C(=O)O)no2)c1)Nc1ccc(Cl)c(Cl)c1`, the MIC was greater than 64 µg/mL (microbial growth, broth dilution; ATCC27853).
For `O=C(O)c1cn(C2CC2)c2cc(N3CCNCC3)c(F)cc2c1=O`, the inhibition zone was 33.5 mm (microbial growth; K799/61; 1000 µg/mL).
`COC(=O)c1cc(-c2cccc(NC(=O)Nc3cccc(F)c3)c2)on1` gave an MIC of greater than 64 µg/mL (microbial growth, broth dilution; ATCC27853).
The inhibition zone of `CC1(C)S[C@@H]2[C@H](NC(=O)[C@H](N)c3ccccc3)C(=O)N2[C@H]1C(=O)O` is reported as 32 mm (microbial growth, well diffusion; ATCC27853; 60000 µg/mL).
The MIC of `COc1cccc(OC)c1C(=O)N[C@@H]1C(=O)N2[C@@H]1SC(C)(C)[C@@H]2C(=O)O` is reported as greater than 64 µg/mL (microbial growth, broth dilution; ATCCBAA2108; drug-resistant strain).
The MIC50 of `ONCc1cc(F)cc(F)c1` is reported as 150 µg/mL (≈ 943 µM) (microbial growth; ATCC15692; 8 h).
`CSc1ccc(/C=C/c2cc(/C=C3\Sc4ccccc4N3CCCN3CCCC3)c3ccccc3[n+]2C)cc1.[I-]` gave an MIC of 64 µg/mL (microbial growth, broth dilution; ATCCBAA2108; drug-resistant strain).
`CCCCCCCCCCCC(=O)OC[C@H]1O[C@@H](n2cc(C)c(=O)[nH]c2=O)C[C@@H]1OC(=O)c1ccc(C(C)(C)C)cc1` gave an MBC of 16 µg/mL (≈ 27.4 µM) (microbial killing, broth dilution).
